ChEMBL document CHEMBL4311966, “Sulfide, sulfoxide and sulfone bridged acyclic nucleoside phosphonates as inhibitors of the Plasmodium falciparum and human 6-oxopurine phosphoribosyltransferases: Synthesis and evaluation” (Eur J Med Chem, 2019)

Key:
[1] = Inhibition of Plasmodium falciparum HGPRT using xanthine as substrate by Hanes-plot based method
Procedure, shortened: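 Ki was determined for PfHGXPRT using xanthine as the substrate, under the conditions used for human HGPRT. The reaction was followed spectrophotometrically at 255 nm, with Δε 4670 M⁻¹ cm⁻¹. Km for xanthine was 189 ± 18 μM.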

[2] = biological target: T1, Hypoxanthine-guanine phosphoribosyltransferase (Homo sapiens, UniProt P00492); assay: Inhibition of human HGPRT using Prib-PP as substrate by Hanes-plot based method
T1 sequence (P00492 whole entry): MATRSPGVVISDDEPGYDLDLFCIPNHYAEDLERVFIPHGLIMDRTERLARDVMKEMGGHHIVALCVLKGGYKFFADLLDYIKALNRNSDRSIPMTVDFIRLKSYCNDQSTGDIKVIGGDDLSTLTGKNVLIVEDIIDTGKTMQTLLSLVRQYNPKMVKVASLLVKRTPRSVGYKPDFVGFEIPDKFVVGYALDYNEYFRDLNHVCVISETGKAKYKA

[3] = Selectivity index, ratio of Ki for human HGPRT to Ki for Plasmodium falciparum HGPRT
[4] = system: Plasmodium falciparum; assay: Antimalarial activity against chloroquine-resistant Plasmodium falciparum W2 in erythrocytes assessed as reduction in 3H-hypoxanthine uptake incubated for 96 hrs and 3H-hypoxanthine added after 48 hrs of compound addition
[5] = Cytotoxicity against human CCRF-CEM cells assessed as cell viability at 10 uM; format: cell-based; conditions: read-out: Activity
Procedure, shortened: (§1)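 Percent viability of human HepG2 (hepatocellular carcinoma) and CCRF-CEM (T-cell leukemia) cells after exposure to a single fixed prodrug concentration of 10 μM, expressed relative to untreated control cells.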

[6] = system: Plasmodium falciparum; assay: Antimalarial activity against Plasmodium falciparum D6 in erythrocytes assessed as reduction in 3H-hypoxanthine uptake incubated for 96 hrs and 3H-hypoxanthine added after 48 hrs of compound addition
[7] = Cytotoxicity against human HepG2 cells assessed as cell viability at 10 uM; format: cell-based; conditions: read-out: Activity; procedure, shortened: as §1

Question: What does the source list for `Nc1nc2c(ncn2CC[S+]([O-])CCP(=O)(O)O)c(=O)[nH]1` (configuration not stated)?
Answer: Ki [1]: 300 nM; Ki [2]: 0.2 µM; Ratio Ki [3]: 0.7

Question: Which results are given for `O=c1[nH]cnc2c1ncn2CCSCCP(=O)(O)O`?
Answer: Ki [1]: 200 nM; Ki [2]: 5 µM; Ratio Ki [3]: 25

Question: For `Nc1nc2c(ncn2CCCSCP(=O)(O)O)c(=O)[nH]1`, which Ki [1] is on record?
Answer: 1100 nM

Question: And the Ki [2]?
Answer: 1.4 µM

Question: And the Ratio Ki [3]?
Answer: 1.3

Question: With `O=c1[nH]cnc2c1ncn2CCCSCP(=O)(O)O` as the compound, how does the Ki [1] read?
Answer: 3000 nM

Question: And the Ki [2]?
Answer: > 80 µM

Question: And the Ratio Ki [3]?
Answer: > 26

Question: What does the source list for `CC(C)OC(=O)[C@H](Cc1ccccc1)NP(=O)(CCSCCn1cnc2c(=O)[nH]c(N)nc21)N[C@@H](Cc1ccccc1)C(=O)OC(C)C`?
Answer: IC50 [4]: 4.4 µM; viability at 10 µM [5]: 106%; IC50 [6]: 5.4 µM; viability at 10 µM [7]: 83%

Question: For `CC(C)OC(=O)[C@H](Cc1ccccc1)NP(=O)(CSCCCn1cnc2c(=O)[nH]c(N)nc21)N[C@@H](Cc1ccccc1)C(=O)OC(C)C`, which IC50 [4] is on record?
Answer: 5.2 µM

Question: What about the viability at 10 µM [5] of the same compound?
Answer: 98%

Question: And the IC50 [6]?
Answer: 4 µM

Question: What about the viability at 10 µM [7] of the same compound?
Answer: 95%

Question: For `O=c1[nH]cnc2c1ncn2CCC[S+]([O-])CP(=O)(O)O` (configuration not stated), which Ki [1] is on record?
Answer: 4000 nM

Question: And the Ki [2]?
Answer: 11 µM

Question: What about the Ratio Ki [3] of the same compound?
Answer: 2.8

Question: With `CC(C)OC(=O)[C@H](Cc1ccccc1)NP(=O)(CCSCCn1cnc2c(=O)[nH]cnc21)N[C@@H](Cc1ccccc1)C(=O)OC(C)C` as the compound, how does the IC50 [4] read?
Answer: 5.4 µM

Question: What about the viability at 10 µM [5] of the same compound?
Answer: 100%

Question: What about the IC50 [6] of the same compound?
Answer: 4.4 µM

Question: And the viability at 10 µM [7]?
Answer: 90%

Question: Which Ki [1] does the source give for `O=c1[nH]cnc2c1ncn2CCS(=O)(=O)CCP(=O)(O)O` here?
Answer: 4000 nM

Question: What about the Ki [2] of the same compound?
Answer: > 90 µM

Question: And the Ratio Ki [3]?
Answer: > 22

Question: With `O=c1[nH]cnc2c1ncn2CCCS(=O)(=O)CP(=O)(O)O` as the compound, how does the Ki [1] read?
Answer: 4500 nM

Question: What about the Ki [2] of the same compound?
Answer: 46 µM

Question: What about the Ratio Ki [3] of the same compound?
Answer: 10

Question: Which Ki [1] does the source give for `Nc1nc2c(ncn2CCSCCP(=O)(O)O)c(=O)[nH]1` here?
Answer: 100 nM

Question: And the Ki [2]?
Answer: 0.4 µM

Question: What about the Ratio Ki [3] of the same compound?
Answer: 4

Question: Which results are given for `O=c1[nH]cnc2c1ncn2CC[S+]([O-])CCP(=O)(O)O` (configuration not stated)?
Answer: Ki [1]: 1000 nM; Ki [2]: 4 µM; Ratio Ki [3]: 4

Question: Which Ki [1] does the source give for `Nc1nc2c(ncn2CCC[S+]([O-])CP(=O)(O)O)c(=O)[nH]1` (configuration not stated) here?
Answer: 200 nM

Question: What about the Ki [2] of the same compound?
Answer: 3 µM

Question: What about the Ratio Ki [3] of the same compound?
Answer: 15
